Laboratory results published in ChEMBL document CHEMBL1275442, “Pharmacokinetics and tissue distribution of anidulafungin in rats” (Antimicrob Agents Chemother, 2008).

How the values were obtained:
Plasma = experiment: Half life in F344 rat plasma assessed as total compound-derived radioactivity at 5 mg/kg, iv administered as single bolus dose […]; type: ADME, organism-based; parameters: dose 5 mg/kg, route intravenous; conditions: in vivo
Summary of the method: (§1)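 Male F344 rats, 10 to 11 weeks old and 223.6 to 243.8 g, got one iv dose of [14C]anidulafungin at 5 mg/kg over about 5 min. Blood, CSF, kidney, liver, lung, quadriceps, spleen and skin were sampled predose and at 0.083 to 72 h, 3 rats per time. Total radioactivity (parent plus metabolites) was measured by liquid scintillation counting. Parameters were noncompartmental, from a composite mean profile.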

Kidney [1] = experiment: Drug level in Long Evans rat kidney assessed as high disposition of radioactivity per gram of tissue at 5 mg/kg, iv administered as single bolus dose measured 12 hrs postdose by autoradiography; type: ADME, organism-based; parameters: dose 5 mg/kg, route intravenous; conditions: in vivo
Summary of the method: (§2)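 Male pigmented Long Evans (HsdBlu:LE) rats, 7.5 weeks old, 202 to 217 g, single iv [¹⁴C]anidulafungin; one rat per sampling time. Euthanized by isoflurane and cardiac-puncture exsanguination. Sagittal whole-body sections quantified by phosphorimaging autoradiography, single samples corrected for section thickness across multiple sections per tissue. Concentrations (μg eq/g drug-derived radioactivity) interpolated from least-squares standard curves per scan.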

Kidney [2] = experiment: AUC (0 to infinity) in F344 rat kidney at 5 mg/kg, iv administered as single bolus dose; type: ADME, organism-based; parameters: time infinity, dose 5 mg/kg, route intravenous; conditions: in vivo
Summary of the method: (§3)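 Male F344 rats, 10–11 weeks, 223.6–243.8 g, given one IV dose of [¹⁴C]anidulafungin, 5 mg/kg, over about 5 min. Tissues and blood sampled at 0.083–72 h (n = 3 rats per time). Parent drug measured by HPLC; LLOQ/ULOQ were 20/5,120 ng/ml for plasma and 220/56,320 ng/g for tissue. Noncompartmental parameters taken from the composite mean profile.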

Lung [3] = experiment: Drug level in Long Evans rat lung assessed as radioactivity per gram of tissue at 5 mg/kg, iv administered as single bolus dose measured 24 hrs postdose by autoradiography; type: ADME, organism-based; parameters: dose 5 mg/kg, route intravenous; conditions: in vivo; summary of the method: as §2
Liver [4] = experiment: Drug level in Long Evans rat liver assessed as low disposition of radioactivity per gram of tissue at 5 mg/kg, iv administered as single bolus dose measured 12 hrs postdose by autoradiography; type: ADME, organism-based; parameters: dose 5 mg/kg, route intravenous; conditions: in vivo; summary of the method: as §2
Muscle tissue [5] = experiment: AUC (0 to 24 hrs) in F344 rat muscle at 5 mg/kg, iv administered as single bolus dose; type: ADME, organism-based; parameters: time < 24 hr, dose 5 mg/kg, route intravenous; conditions: in vivo; summary of the method: as §3
Kidney [6] = experiment: Drug level in Long Evans rat kidney assessed as high disposition of radioactivity per gram of tissue at 5 mg/kg, iv administered as single bolus dose measured 72 hrs postdose by autoradiography; type: ADME, organism-based; parameters: dose 5 mg/kg, route intravenous; conditions: in vivo; summary of the method: as §2
Blood [7] = experiment: Drug level in Long Evans rat blood assessed as radioactivity per gram of tissue at 5 mg/kg, iv administered as single bolus dose measured 6 hrs postdose by autoradiography; type: ADME, organism-based; parameters: dose 5 mg/kg, route intravenous; conditions: in vivo; summary of the method: as §2
[8] = Cmax in F344 rat skin at 5 mg/kg, iv administered as single bolus dose after 30 min by HPLC method; type: ADME, organism-based, Zone of skin; parameters: dose 5 mg/kg, route intravenous; summary of the method: as §3
Lung [9] = experiment: Drug level in Long Evans rat lung assessed as radioactivity per gram of tissue at 5 mg/kg, iv administered as single bolus dose measured 6 hrs postdose by autoradiography; type: ADME, organism-based; parameters: dose 5 mg/kg, route intravenous; conditions: in vivo; summary of the method: as §2
Zone of skin [10] = experiment: Tmax in F344 rat skin assessed as total compound-derived radioactivity at 5 mg/kg, iv administered as single bolus dose […]; type: ADME, organism-based; parameters: dose 5 mg/kg, route intravenous; conditions: in vivo; summary of the method: as §1
Blood [11] = experiment: AUC (0 to infinity) in F344 rat blood assessed as total compound-derived radioactivity per gram of tissue at 5 mg/kg, iv administered as single bolus dose […]; type: ADME, organism-based; parameters: dose 5 mg/kg, route intravenous, time infinity; conditions: in vivo
Summary of the method: (§4)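 Same F344 study: single 5 mg/kg IV [¹⁴C]anidulafungin given over about 5 min. Total drug-derived radioactivity (parent plus metabolites) counted by liquid scintillation, in […]. Noncompartmental analysis of the composite mean profile.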

Kidney [12] = experiment: Half life in F344 rat kidney assessed as total compound-derived radioactivity at 5 mg/kg, iv administered as single bolus dose […]; type: ADME, organism-based; parameters: dose 5 mg/kg, route intravenous; conditions: in vivo; summary of the method: as §1
Kidney [13] = experiment: Drug level in Long Evans rat kidney assessed as high disposition of radioactivity per gram of tissue at 5 mg/kg, iv administered as single bolus dose measured 0.5 hrs postdose by autoradiography; type: ADME, organism-based; parameters: dose 5 mg/kg, route intravenous; conditions: in vivo; summary of the method: as §2
Liver [14] = experiment: Drug level in Long Evans rat liver assessed as high disposition of radioactivity per gram of tissue at 5 mg/kg, iv administered as single bolus dose measured 6 hrs postdose by autoradiography; type: ADME, organism-based; parameters: dose 5 mg/kg, route intravenous; conditions: in vivo; summary of the method: as §2
Kidney [15] = experiment: Drug level in Long Evans rat kidney assessed as high disposition of radioactivity per gram of tissue at 5 mg/kg, iv administered as single bolus dose measured 24 hrs postdose by autoradiography; type: ADME, organism-based; parameters: dose 5 mg/kg, route intravenous; conditions: in vivo; summary of the method: as §2
Liver [16] = experiment: AUC (0 to 24 hrs) in F344 rat liver assessed as total compound-derived radioactivity per gram of tissue at 5 mg/kg, iv administered as single bolus dose […]; type: ADME, organism-based; parameters: time < 24 hr, dose 5 mg/kg, route intravenous; conditions: in vivo; summary of the method: as §4
Lung [17] = experiment: Half life in F344 rat lung assessed as total compound-derived radioactivity at 5 mg/kg, iv administered as single bolus dose […]; type: ADME, organism-based; parameters: dose 5 mg/kg, route intravenous; conditions: in vivo; summary of the method: as §1
Lung [18] = experiment: Drug level in Long Evans rat lung assessed as radioactivity per gram of tissue at 5 mg/kg, iv administered as single bolus dose measured 0.5 hrs postdose by autoradiography; type: ADME, organism-based; parameters: dose 5 mg/kg, route intravenous; conditions: in vivo; summary of the method: as §2
Zone of skin [19] = experiment: Drug level in Long Evans rat skin assessed as radioactivity per gram of tissue at 5 mg/kg, iv administered as single bolus dose measured 12 hrs postdose by autoradiography; type: ADME, organism-based; parameters: dose 5 mg/kg, route intravenous; conditions: in vivo
Summary of the method: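 Male pigmented Long Evans (HsdBlu:LE) rats, 7.5 weeks old and 202 to 217 g, got a single iv dose of [14C]anidulafungin at 5 mg/kg. One rat per time point (0.5, 6, 12, 24, 72, 168 h) was euthanised by isoflurane and cardiac-puncture exsanguination. Sagittal whole-body sections were quantified by phosphorimaging. Samples were thickness-corrected, and concentrations (μg eq/g) were interpolated from least-squares standard curves.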

Kidney [20] = experiment: Drug level in Long Evans rat kidney assessed as low disposition of radioactivity per gram of tissue at 5 mg/kg, iv administered as single bolus dose measured 12 hrs postdose by autoradiography; type: ADME, organism-based; parameters: dose 5 mg/kg, route intravenous; conditions: in vivo; summary of the method: as §2
Muscle tissue [21] = experiment: Cmax in F344 rat muscle assessed as total compound-derived radioactivity per gram of tissue at 5 mg/kg, iv administered as single bolus dose […]; type: ADME, organism-based; parameters: dose 5 mg/kg, route intravenous; conditions: in vivo; summary of the method: as §4
Zone of skin [22] = experiment: AUC (0 to 24 hrs) in F344 rat skin assessed as total compound-derived radioactivity per gram of tissue at 5 mg/kg, iv administered as single bolus dose […]; type: ADME, organism-based; parameters: time < 24 hr, dose 5 mg/kg, route intravenous; conditions: in vivo; summary of the method: as §4
Lung [23] = experiment: AUC (0 to 24 hrs) in F344 rat lung assessed as total compound-derived radioactivity per gram of tissue at 5 mg/kg, iv administered as single bolus dose […]; type: ADME, organism-based; parameters: time < 24 hr, dose 5 mg/kg, route intravenous; conditions: in vivo; summary of the method: as §4
Kidney [24] = experiment: AUC (0 to 24 hrs) in F344 rat kidney assessed as total compound-derived radioactivity per gram of tissue at 5 mg/kg, iv administered as single bolus dose […]; type: ADME, organism-based; parameters: time < 24 hr, dose 5 mg/kg, route intravenous; conditions: in vivo; summary of the method: as §4
Spleen = experiment: AUC (0 to infinity) in F344 rat spleen at 5 mg/kg, iv administered as single bolus dose; type: ADME, organism-based; parameters: time infinity, dose 5 mg/kg, route intravenous; conditions: in vivo; summary of the method: as §3
Cerebrum = experiment: Drug level in Long Evans rat cerebrum assessed as radioactivity per gram of tissue at 5 mg/kg, iv administered as single bolus dose measured 168 hrs postdose by autoradiography; type: ADME, organism-based; parameters: dose 5 mg/kg, route intravenous; conditions: in vivo; summary of the method: as §2
Zone of skin [25] = experiment: AUC (0 to infinity) in F344 rat skin at 5 mg/kg, iv administered as single bolus dose; type: ADME, organism-based; parameters: time infinity, dose 5 mg/kg, route intravenous; conditions: in vivo; summary of the method: as §3
Blood [26] = experiment: Drug level in Long Evans rat blood assessed as radioactivity per gram of tissue at 5 mg/kg, iv administered as single bolus dose measured 24 hrs postdose by autoradiography; type: ADME, organism-based; parameters: dose 5 mg/kg, route intravenous; conditions: in vivo; summary of the method: as §2

CCCCCOc1ccc(-c2ccc(-c3ccc([14C](=O)N[C@H]4C[C@@H](O)[C@@H](O)NC(=O)[C@@H]5[C@@H](O)[C@@H](C)CN5C(=O)[C@H]([C@@H](C)O)NC(=O)[C@H]([C@H](O)[C@@H](O)c5ccc(O)cc5)NC(=O)[C@@H]5C[C@@H](O)CN5C(=O)[C@H]([C@@H](C)O)NC4=O)cc3)cc2)cc1 [14C-ANIDULAFUNGIN]
t1/2 (Plasma): 37.4 h | Drug uptake (Kidney [1]): 14.1 ugequiv | AUC (Kidney [2]): 658.93 µg·h/g | Drug uptake (Lung [3]): 8.05 ugequiv | Drug uptake (Liver [4]): 15.03 ugequiv | AUC (Muscle tissue [5]): 54.33 µg·h/g | Drug uptake (Kidney [6]): 7.32 ugequiv | Drug uptake (Blood [7]): 5.07 ugequiv | Cmax [8]: 4020 ng/g | Drug uptake (Lung [9]): 22.88 ugequiv | Tmax (Zone of skin [10]): 1 h | AUC (Blood [11]): 243.62 ugequiv.hr/g | t1/2 (Kidney [12]): 48.5 h | Drug uptake (Kidney [13]): 18.09 ugequiv | Drug uptake (Liver [14]): 29.1 ugequiv | Drug uptake (Kidney [15]): 12.57 ugequiv | AUC (Liver [16]): 1346.94 ugequiv.hr/g | t1/2 (Lung [17]): 42.2 h | Drug uptake (Lung [18]): 22.31 ugequiv | Drug uptake (Zone of skin [19]): 5.34 ugequiv | Drug uptake (Kidney [20]): 7.54 ugequiv | Cmax (Muscle tissue [21]): 4.16 ugequiv/g | AUC (Zone of skin [22]): 190.73 ugequiv.hr/g | AUC (Lung [23]): 934.92 ugequiv.hr/g | AUC (Kidney [24]): 920.18 ugequiv.hr/g | AUC (Spleen): 567.95 µg·h/g | Drug uptake (Cerebrum): 0.6 ugequiv | AUC (Zone of skin [25]): 124.11 µg·h/g | Drug uptake (Blood [26]): 2.27 ugequiv
